HCV NS3 hel inh – HCV NS3 helicase inhibition; NS3 helicase DNA unwinding, Cy5 molecular beacon fluorescence; inhibition, % at 10.9 µM; 290,000 tested, 0.56% active; AID 1800;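 active means inhibition above the mean of all tested compounds plus 3 SD, set per campaign, cut at about 35% in these data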;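 further: 0% = DMSO wells and 100% = thioflavine S control wells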
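Control set: DMSO versus 110 µM thioflavine S; Material: NS3 helicase fragment of HCV; Measured by: Cy5 fluorescence at 0 and 60 min, beacon hairpin quenching; Read-out basis: percent inhibition from t60/t0 fluorescence ratio; Times: reaction time 60 min, 25 °C; Repeats: single replicate; Compound dosing: single dose, 10.9 µM nominal final, DMSO 0.8% final.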
core dimer inh – HCV core protein dimerization inhibition; TR-FRET GST/Flag-core106 dimerization, 1536-well; 300,000 tested, 0.33% active; inhibition, % at 5 µM;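 active means inhibition above the mean of all tested compounds plus 3 SD, set per screening campaign, cut at about 45% in these data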
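Assay system: GST-tagged and Flag-tagged HCV core protein residues 1-106 / Times: compound-protein-antibody incubation 4 h at 22.5 °C / Signal: time-resolved FRET, ex 340 nm, em 617 and 671 nm / Evaluation: % inhibition based on acceptor/donor emission ratio / Benchmarks: wells lacking GST-core106 and wells with excess unlabelled core106 / Repeats: singlicate, one well per compound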
EBV gp42 inh – inhibitors of Epstein-Barr virus glycoprotein 42. Fluorescence polarization binding assay, mP read-out. inhibition, % (tested at 21.74 µM). 220,000 tested, 0.42% active; in the data active means inhibition above about 50%
ZTA counter – blocks Epstein-Barr virus ZTA, an EBNA-1 counter-screen; P03206; ZTA-DNA binding, fluorescence polarization; inhibition, % at 11 µM; 320,000 tested, 0.15% active; AID 2234; in the data active means inhibition above about 33%
EBNA-1 inhibitor – blocks EBNA-1 binding to DNA. inhibition, % at 14.8 µM. 300,000 tested, 0.34% active. EBNA-1 DNA binding, fluorescence polarization; in the data active means inhibition above about 28%
GPR7 antag – human neuropeptides B/W receptor 1 antagonism; P48145; GPR7-expressing cells, fluorescence antagonist assay; inhibition, % at 4.4 µM; 290,000 tested, 1.1% active; AID 1861; in the data active means inhibition above about 16%, passing the limit was not always enough;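 further: cells stimulated with the agonist NPW; 0% = agonist with vehicle and 100% = vehicle without agonist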
Target sequence (P48145 whole entry, looked up): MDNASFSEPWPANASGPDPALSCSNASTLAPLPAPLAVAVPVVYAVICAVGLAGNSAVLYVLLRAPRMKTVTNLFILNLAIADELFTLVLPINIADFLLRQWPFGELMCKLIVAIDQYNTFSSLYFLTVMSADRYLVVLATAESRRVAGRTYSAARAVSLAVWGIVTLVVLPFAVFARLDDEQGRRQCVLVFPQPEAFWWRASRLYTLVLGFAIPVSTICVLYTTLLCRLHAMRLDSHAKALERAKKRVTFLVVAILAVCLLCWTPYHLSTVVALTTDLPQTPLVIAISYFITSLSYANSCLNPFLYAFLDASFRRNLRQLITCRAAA
NS3 hel confirm – HCV NS3 helicase inhibition, confirmation assay | shares compounds with HCV NS3 hel inh | NS3 helicase DNA unwinding, Cy5 molecular beacon fluorescence | inhibition, % at 10.9 µM | 1,600 tested, 31% active | AID 1943;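 active means inhibition above the mean of all tested compounds plus 3 SD, cutoff set per campaign, cut at about 36% in these data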
FID counter trip – counter-screen for HCV NS3 helicase inhibitors: DNA intercalator displacement | inhibition, % at 7.9 µM | shares compounds with HCV NS3 hel inh | 1,600 tested, 4% active | DNA fluorescent intercalator displacement, fluorescence; in the data active means inhibition above about 37%;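 further: 0% = vehicle and 100% = reference compound; higher means more displacement of ethidium bromide from the DNA hairpin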
DNA FID DR – DNA intercalator displacement in dose response. fluorescent intercalator displacement from DNA, fluorescence. 120 tested, under 10 active. shares compounds with HCV NS3 hel inh. AID 2172. IC50, µM; call rule not given here
* hit, by the source's call; . = no result given; + = active, no number. Most compounds without a hit are left out; they make up all but 2.3% or so of the library.

SMILES | HCV NS3 hel inh | core dimer inh | EBV gp42 inh | ZTA counter | EBNA-1 inhibitor | GPR7 antag | NS3 hel confirm | FID counter trip | others
CN(C)CCNc1oc(COc2ccc(-c3ccccc3)cc2)nc1C#N | -65.5 | -7.3 | -2.6 | 6.9 | -3.1 | -5.2 | . | .
Cc1cccc(NC(=O)Nc2cccc(C)n2)n1 | 39.2* | -5.6 | -6.4 | -7.3 | 1.3 | -11.4 | -8.4 | 0.7
Cn1cccc1Cc1nnc(SCC(=O)NCc2ccco2)n1CCc1ccccc1 | 36.3* | 5.8 | -6.9 | -10.5 | 2.8 | -1.9 | -20.9 | -34.3
COc1ccc(C(=O)Nn2c(CCC(=O)O)ccc2-c2ccc(C)cc2)cc1OC | 7.9 | 3.9 | -18.1 | -6.4 | -6.8 | -1.4 | . | .
O=C(O)Cn1c2c(c3ccccc31)CSc1ccc(Cl)cc1-2 | 36.5* | 10.1 | . | 13.6 | -2.3 | 5.6 | 83.5* | -10.5
Cc1cc([N+](=O)[O-])ccc1NC(=O)CSc1nnc(C)n1C | 0.7 | -8.7 | . | -6.3 | -7.5 | 5.6 | . | .
COc1ccc(Cn2c(SCc3cc(C)ccc3C)nc3cc(OC)c(OC)cc3c2=N)cc1 | -81.8 | -3.6 | 1.4 | 12.1 | -6.0 | -7.3 | . | .
Cc1occc1C(=O)NNC(=S)NC(=O)COc1ccc(Cl)cc1Cl | 71.9* | -4.5 | . | 17.2 | 7.7 | -7.6 | 57.9* | -5.7 | DNA FID DR=>79.4
CC(=O)Nc1ccc(NC(=O)c2nc(S(=O)(=O)Cc3ccccc3)ncc2Cl)cc1 | -2.9 | 4.1 | . | -9.1 | 7.4 | 2.9 | . | .
Cc1c(NC(=O)c2nn3c(C(F)(F)F)cc(-c4ccccc4)nc3c2Cl)c(=O)n(-c2ccccc2)n1C | 36.8* | -1.0 | -1.9 | 9.2 | 15.4 | -0.9 | -13.8 | -33.9
Cc1ccc(-n2cccc2/C=C2\C(=N)N3N=C(c4ccco4)SC3=NC2=O)cc1 | 42.5* | 20.6 | 67.3* | -2.9 | 11.2 | 9.6 | 85.0* | -23.4 | DNA FID DR=>79.4
O=c1[nH]c(=O)c2cn[nH]c2[nH]1 | . | -5.8 | . | -9.5 | 1.4 | . | . | .
CC12CCCCC1NS(=O)(=O)OC2 (centres undefined) | 41.4* | 13.3 | . | -1.6 | 11.5 | -12.8 | -16.5 | 9.5
O=C1C(=C2CCCCC2)SC(=S)N1Cc1ccco1 | 71.5* | 16.3 | -16.2 | 13.2 | 8.7 | -1.0 | -22.6 | -4.9
COc1ccc(CNCCC(c2ccc(OC(C)C)cc2)C(C)C)cc1OC (centres undefined) | -82.8 | -5.5 | 10.9 | 8.5 | 13.3 | 19.4 | . | .
CN(C(=O)COC(=O)c1nc(Cl)c(Cl)c(Cl)c1Cl)C1CCS(=O)(=O)C1 (centres undefined) | -5.8 | . | -12.2 | . | . | 3.5 | . | .
COc1ccc(/C=C2/S/C(=N/S(=O)(=O)Cc3ccccc3)NC2=O)cc1OC | 41.8* | 4.2 | -15.6 | 26.0 | 15.0 | -12.8 | 57.1* | -33.3
